A short description of assay [1]: Antiproliferative activity human HEKa cells assessed as reduction in cell viability at 50 ug/ml incubated for 24 hrs by MTS assay. It is filed as functional. The note with it: dose 50 µg/ml. The method, boiled down: (§1)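 Cells seeded at 10,000 per well 24 h before treatment. Media: MRC-5 and HEK293 in DMEM with 10% FBS; HepaRG in William's E with GlutaMAX; HEKa in Dermal Cell Basal medium plus keratinocyte growth kit. Peptide at 10–250 μg/mL in triplicate for 24 h, 37 °C, 5% CO2. MTS added for 2 h, then A490 read. Survival is blank-corrected OD as % of untreated control.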
(Tetrazolium dyes change colour on reduction, which living cells bring about.)

Assay [2] deals with Staphylococcus aureus. The experiment in a line: Antibacterial activity against methicillin resistant Staphylococcus aureus ATCC BAA 1556 assessed as fold increase in MIC incubated for 24 hrs in presence of Ca2+ ions by CLSI based broth microdilution method. It is filed as functional. In outline:
(§2)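 CLSI broth microdilution. Overnight cultures diluted in cation-adjusted Mueller Hinton broth to 10^6 CFU/mL, mixed 1:1 with 2-fold serial peptide dilutions, 24 h at 37 °C. […] MIC is the lowest concentration inhibiting growth. Three independent assays in triplicate.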
(In general: In broth dilution the organism is exposed to a series of concentrations in liquid medium.)

Assay [3] has as its system Cell membrane. The experiment in a line: Induction of membrane disruption in bacterial inner membrane mimic DOPC/DOPG (7:3) large unilamellar vesicles assessed as induction of dye leakage measured upto 100 mins by calcein dye based analysis. It counts as subcellular. The conditions noted are these: dose 5-50 µg/ml. In outline: (§3)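 LUVs loaded with calcein: DOPC/DOPG 7:3 w/w (bacterial mimic) or DOPC/cholesterol 10:1 w/w (mammalian mimic). Mixed 1:1 by volume with peptide at 5, 10, 20, 30 or 50 μg/mL. Fluorescence (ex 490/em 520 nm) read every 10 min for 100 min. Leakage expressed relative to 10% Triton X-100 lysis (100%), after subtracting liposome background. Triplicate.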

For assay [4], the system named is Cell membrane. As to the kind of experiment: Disruption of cell membrane in methicillin resistant Staphylococcus aureus ATCC BAA 1556 assessed as cell membrane perturbation measured after 1 hrs by DAPI and PI double staining based fluorescence microscopic analysis. It counts as subcellular. The method, boiled down: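 Mid-log cells washed in PBS (10 mM, pH 7.3), 10^7 CFU/mL, treated at MIC and 4× MIC for 1 h. Pelleted and washed, then stained with PI for 15 min at 37 °C in the dark, then DAPI for 15 min at 37 °C in the dark. Untreated controls. Imaged by fluorescence microscopy, 60× oil objective.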

In the next assay the test system is MRC5. As to the kind of experiment: Antiproliferative activity human MRC5 cells assessed as reduction in cell viability at 250 ug/ml incubated for 24 hrs by MTS assay. The conditions noted are these: dose 250 µg/ml. It is filed as functional. In outline:
as §1

The test system of assay [5] is Staphylococcus aureus. The experiment in a line: Antibacterial activity against methicillin resistant Staphylococcus aureus ATCC BAA 1556 assessed as fold increase in MIC incubated for 24 hrs in presence of Na+ ions by CLSI based broth microdilution method. It is filed as functional. The method, boiled down:
as §2

In assay [6] the test system is Staphylococcus aureus. As to the kind of experiment: Bactericidal activity against methicillin resistant Staphylococcus aureus ATCC BAA 1556 assessed as inhibition of bacterial growth at 4 times of MIC incubated for 4 hrs by Time kill assay. It is filed as functional. The method, boiled down: (§4)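 Aliquots taken every 30 min for 4 h and plated on agar for viable colony counts. Two independent experiments in triplicate.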

In assay [7] the test system is Escherichia coli. As to the kind of experiment: Antibacterial activity against Escherichia coli ATCC 25922 assessed as fold increase in MIC incubated for 24 hrs in presence of Mg2+ ions by CLSI based broth microdilution method. It is filed as functional. The method, boiled down:
(§5)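 E. coli MICs by CLSI broth microdilution in cation-adjusted Mueller Hinton broth. […] Inoculum was 10^6 CFU/mL with 2-fold serial peptide dilutions, incubated 24 h at 37 °C. MIC is the lowest concentration inhibiting growth. Three independent assays, each in triplicate.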

The subject of assay [8] is Staphylococcus aureus. The experiment in a line: Antibacterial activity against methicillin resistant Staphylococcus aureus ATCC BAA 1556 assessed as fold increase in MIC incubated for 24 hrs in presence of K+ ions by CLSI based broth microdilution method. It is filed as functional. The method, boiled down:
as §2

Assay [9] concerns Staphylococcus aureus. The experiment in a line: Bactericidal activity against methicillin resistant Staphylococcus aureus ATCC BAA 1556 assessed as inhibition of bacterial growth at MIC incubated for 4 hrs by Time kill assay. It counts as functional. In outline: as §4
Assay [10] has as its system Cell membrane. The experiment in a line: Disruption of cell membrane in Escherichia coli ATCC BAA-2452 assessed as cell membrane perturbation at 4 times of MIC measured after 1 hrs by PI and DAPI double staining based fluorescence microscopic analysis. In outline:
(§6)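 Mid-log E. coli ATCC BAA-2452 was washed three times in PBS (10 mM, pH 7.3). Cells at 10^7 CFU/mL were exposed to agent at MIC or 4× MIC for 1 h, then pelleted at 3000g and washed. Staining was PI for 15 min, then DAPI for 15 min, both at 37 °C in the dark. Untreated cells were processed alike. Imaged by fluorescence microscopy with 60× oil objective.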

Assay [11] concerns Escherichia coli. As to the kind of experiment: Antibacterial activity against Escherichia coli ATCC 25922 assessed as fold increase in MIC incubated for 24 hrs in presence of Ca2+ ions by CLSI based broth microdilution method. It counts as functional. In outline: as §5
In assay [12] the test system is HEK293. The experiment in a line: Antiproliferative activity human HEK293 cells assessed as reduction in cell viability at 250 ug/ml incubated for 24 hrs by MTS assay. It counts as functional. The conditions noted are these: dose 250 µg/ml. In outline: as §1
The subject of assay [13] is Cell membrane. As to the kind of experiment: Disruption of cell membrane in methicillin resistant Staphylococcus aureus ATCC BAA 1556 assessed as increase in PI fluorescence intensity at 4 times of MIC measured after 1 hrs by PI staining based flow cytometric analysis. In outline: (§7)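 Mid-log cells grown in Mueller Hinton broth, washed in 10 mM Tris pH 7.4, 10^7 CFU/mL, treated at MIC and 4× MIC for 1 h. Pelleted, washed, PI-stained for 15 min at 37 °C in the dark, then counted by flow cytometry for % PI-positive cells. PBS-treated cells as negative control, 10% Triton X-100 as positive control. Run in triplicate; two-tailed unpaired t-test.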

Assay [14] concerns Cell membrane. The experiment in a line: Disruption of cell membrane in methicillin resistant Staphylococcus aureus ATCC BAA 1556 assessed as increase in PI fluorescence intensity measured after 1 hrs by PI staining based flow cytometric analysis. It counts as subcellular. In outline:
as §7
(In general: In flow cytometry, cells or beads pass a laser one at a time.)

Assay [15] deals with Cell membrane. As to the kind of experiment: Induction of membrane disruption in bacterial inner membrane mimic DOPC/DOPG (7:3) large unilamellar vesicles assessed as induction of dye leakage at 5 ug/ml measured after 100 mins by calcein dye based analysis. It counts as subcellular. The conditions noted are these: dose 5.0 µg/ml. The method, boiled down:
as §3

Assay [16] relates to Cell membrane. The experiment in a line: Disruption of cell membrane in Escherichia coli ATCC BAA-2452 assessed as cell membrane perturbation measured after 1 hrs by PI and DAPI double staining based fluorescence microscopic analysis. It is filed as subcellular. The method, boiled down:
as §6

In assay [17] the test system is Staphylococcus aureus. The experiment in a line: Antibacterial activity against methicillin resistant Staphylococcus aureus ATCC BAA 1556 assessed as fold increase in MIC incubated for 24 hrs in presence of Mg2+ ions by CLSI based broth microdilution method. It counts as functional. In outline: as §2
The test system of assay [18] is HEK293. As to the kind of experiment: Antiproliferative activity human HEK293 cells assessed as reduction in cell viability at 50 ug/ml incubated for 24 hrs by MTS assay. It counts as functional. The note with it: dose 50 µg/ml. In outline: as §1
Assay [19] concerns Escherichia coli. As to the kind of experiment: Antibacterial activity against Escherichia coli ATCC 25922 assessed as fold increase in MIC incubated for 24 hrs in presence of Na+ ions by CLSI based broth microdilution method. It counts as functional. The method, boiled down:
as §5

Assay [20] concerns Escherichia coli. The experiment in a line: Antibacterial activity against Escherichia coli ATCC 25922 assessed as fold increase in MIC incubated for 24 hrs in presence of K+ ions by CLSI based broth microdilution method. It counts as functional. In outline:
as §5

The source of these data is ChEMBL document CHEMBL5316289, “Structure-Based Rational Design of Small α-Helical Peptides with Broad-Spectrum Activity against Multidrug-Resistant Pathogens” (J Med Chem, 2023).

Calls of active or inactive are those of the source. The rule behind the calls is not given here. Where only a bound is given, the exact number is not on record here.

As for H-RWLRRWLRWWRR-NH2, the Activity is under 60% in assay [1]; “Dose-Dependent Effect” with Cell membrane [3]; “Dose-Dependent Effect” in the assay on Cell membrane [4]; under 30% in the assay with MRC5; under 30% in the assay on HEK293 [12]; 75% in the assay with Cell membrane [13]. In addition, the Activity result is “Dose-Dependent Effect” with Cell membrane [14], 30% with Cell membrane [15], “Dose-Dependent Effect” in the assay with Cell membrane [16] and under 60% in the assay on HEK293 [18]. For the same substance, the “fold change (FC)” value with Staphylococcus aureus [2], with Staphylococcus aureus [5], in the assay with Escherichia coli [7], in the assay on Staphylococcus aureus [8], with Escherichia coli [11] and with Staphylococcus aureus [17] was 2 each time. Moreover, the “fold change (FC)” value with Escherichia coli [19] and with Escherichia coli [20] was 2 each time. Also, the “inhibition (INH)” value in the assay on Staphylococcus aureus [6] came out at 100%; in the assay on Staphylococcus aureus [9], 75%. The result in the assay with Cell membrane [10] was Active.

For the substance H-KWLKKWLKWWKK-NH2, the Activity in [1] is over 75%; in the assay with Cell membrane [3], “Dose-Dependent Effect”; with Cell membrane [4], “Dose-Dependent Effect”; with MRC5, over 60%; with HEK293 [12] it was over 60%; in the assay on Cell membrane [13] it was 75%. Also, the Activity entry was “Dose-Dependent Effect” in the assay with Cell membrane [14], 30% in the assay on Cell membrane [15], “Dose-Dependent Effect” in the assay with Cell membrane [16] and over 75% in the assay with HEK293 [18]. The “fold change (FC)” value in the assay on Staphylococcus aureus [2], in the assay on Staphylococcus aureus [5], with Escherichia coli [7], in the assay with Staphylococcus aureus [8], with Escherichia coli [11] and in the assay with Staphylococcus aureus [17] was 2 throughout. Further, the “fold change (FC)” value in the assay with Escherichia coli [19] and with Escherichia coli [20] was 2 each time. Also, the figures for the “inhibition (INH)” value in the assay with Staphylococcus aureus [6] and in the assay on Staphylococcus aureus [9] were 100% and 75%, respectively. The outcome in the assay with Cell membrane [10] was Active.
